# Source: PubChem
# LMPTP inh: LMPTP (human) inhibition; recombinant LMPTP-A, OMFP fluorogenic substrate, fluorescence intensity; inhibition, % at 20 µM; P24666; actives 0.22% (n = 360,000);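 active = compounds that cut the enzyme signal by at least half of the control window in the single-dose screen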;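 note: plate controls were DMSO wells with enzyme plus substrate for no effect and substrate without enzyme for full effect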
#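 Material: LMPTP-A; amount: 0.625 nM enzyme; doses: single 20 µM dose; times: reaction 50 min, room temperature, dark; technique: fluorescence intensity of OMFP turnover product; benchmarks: no-enzyme and uninhibited controls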
# DNMT1 inh: inhibitors of human DNMT1 | P26358 | DNMT1 molecular beacon, Hinp1I cleavage, fluorescence | inhibition (reported as % activation of signal), % at 10 µM | actives 0.83% (n = 360,000); in the data active = inhibition above about 50%
# Scp-1 inhibitor: Scp-1 (human) phosphatase inhibition | Q9GZU7 | Recombinant Scp1, phosphopeptide, malachite green phosphate absorbance | inhibition, % at 20 µM | actives 0.88% (n = 340,000) | AID 493091;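 active = inhibition above about 50% at 20 µM, limit read from the data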;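 note: plate controls were DMSO wells with enzyme for no effect and wells lacking enzyme for full effect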
# Target sequence (Q9GZU7 76-261 limits assumed): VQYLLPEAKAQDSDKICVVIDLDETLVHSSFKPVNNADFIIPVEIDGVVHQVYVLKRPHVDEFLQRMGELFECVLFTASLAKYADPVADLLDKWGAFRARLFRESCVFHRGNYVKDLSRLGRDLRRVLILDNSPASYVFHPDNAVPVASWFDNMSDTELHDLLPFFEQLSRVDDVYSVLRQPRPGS
#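 Assay system: SCP-1 catalytic fragment, aa 76-261 | Buffer or medium: Tris acetate buffer pH 5.5 with MgCl2 and Tween-20 | Compound: One concentration, 20 µM, with 1.0% DMSO | Also added: Phospho 17-mer peptide substrate | Signal: Absorbance at 630 nm | Incubation: 45 min enzyme reaction at room temperature | Measure: % inhibition of SCP-1 phosphate liberation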
# Rpn11 block: inhibitors of human proteasome Rpn11. human 26S proteasome, Ub4-pepOG fluorescence polarization; 20S core pre-blocked with epoxomicin. inhibition, % at 20 µM. actives 0.59% (n = 360,000);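 active = inhibition at 20 µM, scaled to each plate's controls, above about 33%, limit read from the data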
# Target sequence (O00487 whole entry, looked up): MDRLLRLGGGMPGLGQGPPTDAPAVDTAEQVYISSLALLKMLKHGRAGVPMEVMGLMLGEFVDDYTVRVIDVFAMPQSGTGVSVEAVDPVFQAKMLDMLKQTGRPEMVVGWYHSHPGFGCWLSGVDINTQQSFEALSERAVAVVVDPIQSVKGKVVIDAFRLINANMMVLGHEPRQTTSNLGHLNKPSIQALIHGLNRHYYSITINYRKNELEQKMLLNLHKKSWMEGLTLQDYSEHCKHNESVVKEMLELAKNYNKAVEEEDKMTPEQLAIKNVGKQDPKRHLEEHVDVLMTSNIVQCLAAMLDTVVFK
# STEP inh: inhibitors of human striatal-enriched phosphatase STEP; P54829; recombinant STEP, OMFP fluorogenic substrate, fluorescence; inhibition, % at 20 µM; actives 0.25% (n = 360,000); AID 588621;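 active = inhibition at 20 µM, scaled per plate between control wells, above about 37%, limit read from the data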;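 note: 0% = DMSO with enzyme and substrate and 100% = substrate only without enzyme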
#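 Material: STEP (striatal-enriched tyrosine phosphatase) enzyme, cell-free; Compound dosing: 20 µM single dose in 1% DMSO; Technique: fluorescence read at 480 nm ex / 540 nm em; Times: reaction 20 min, ambient temperature; Medium: 50 mM Bis-Tris pH 6.0 with 2.5 mM DTT and 0.005% Tween 20; Also added: OMFP at 25 µM.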
# * hit, by the source's call; x = not tested or not shown. The list is not random: actives were taken first. Their share in the collection is about 2%.
SMILES,LMPTP inh,DNMT1 inh,Scp-1 inhibitor,Rpn11 block,STEP inh
COc1cc(-c2nnc(SCc3cc(=O)oc4cc(O)c(O)cc34)o2)cc(OC)c1OC,63*,64*,73*,-15,17
O=C(O)c1ccccc1N=Nc1c(O)[nH]c2ccc([N+](=O)[O-])cc12,21,17,81*,2,46*
CC1(C(=O)NCC2CC2)Cc2c(-c3ccccc3)ccnc2O1 (stereo unspecified),-1,2,x,4,2
O=C1NC(=S)S/C1=C1\Sc2ccccc2N1CCCS(=O)(=O)O,-1,9,-2,3,6
CCOC(=O)Cn1c(=NC(=O)C2COc3ccccc3O2)sc2cc(S(N)(=O)=O)ccc21 (stereo unspecified),0,-7,-17,-3,-3
CN(C)c1ccc(C=c2c3cc([N+](=O)[O-])ccc3n3c2cc(-c2ccccc2)[n+]3C)cc1,68*,36,4,30,9
O=c1cc(/C=C/c2c(F)cccc2Cl)[nH]c2ccccc12,32,40,5,88*,38
CC1=C(SCc2ccccc2)C(=O)c2ccccc2C1=O,6,76*,-10,6,7
CCOc1ccccc1NC(=O)CCS(=O)(=O)c1ccc(OC)cc1,-1,-2,-4,1,-4
Cc1nc(N=Nc2ccc(O)cc2)n[nH]1,-1,0,81*,1,1
Nc1ccc(Cn2ccc3c4c(N)nc(N)nc4ccc32)cc1,64*,-4,17,-2,2
O=C(NC1CCCC1)c1sc(=S)n2c1[nH]c(=O)c1ccccc12,0,-2,58*,-6,19
O=C(Cc1cccs1)Nc1nnc(CCc2ccccc2)s1,1,2,0,-2,-1
O=C(O)c1ccc(-c2ccc(/C=N/Nc3ccc([N+](=O)[O-])cc3)o2)cc1,14,-1,85*,x,-23
Nc1ccn([C@@H]2O[C@H](CNCc3cnc(N4CCOCC4)nc3)[C@@H](O)[C@H]2O)c(=O)n1,-1,8,x,-2,1
CC1(C)CC[C@]2(C(=O)n3ccnc3)CC[C@]3(C)[C@H](C(=O)C=C4[C@@]5(C)C=C(C#N)C(=O)C(C)(C)[C@@H]5CC[C@]43C)[C@@H]2C1,-2,60*,15,4,2
O=c1ccc2cc3c([nH]c4ccc(Br)cc43)oc-2c1O,52*,7,x,46*,1
CC(C)c1nnc(NC(=O)C2CCN(C(=O)Nc3ccc(Cl)cc3)CC2)s1,-1,1,-3,2,-2
Cc1ccc(Nc2cccccc2=O)cc1,-1,-1,3,-9,-2
CN(Cc1ccccc1)C(=O)COC(=O)CN1C(=O)c2ccccc2C1=O,-1,5,-7,5,-2
O=C(COc1ccc(Cl)cc1)Nc1nnc(C2=COCCO2)o1,0,0,37,-1,0
CC1=CC(C)C(C(=O)O)C(C(=O)O)C1 (stereo unspecified),-1,0,-4,-1,1
N#C/C(=C(/O)c1ccc(-c2cccc([N+](=O)[O-])c2)o1)c1nc2ccccc2s1,52*,-27,89*,9,12
CO[C@@]1(NC(=O)CSCC#N)C(=O)N2C(C(=O)O)=C(CSc3nnnn3C)CS[C@@H]21,-2,66*,65*,-2,3
CCCCNC(=O)C1(C)CCCCN1Cc1ccc(OCc2ccccc2)cc1 (stereo unspecified),0,13,x,6,-4
SMILES,LMPTP inh,DNMT1 inh,Scp-1 inhibitor,Rpn11 block,STEP inh
COC(=O)c1ccccc1NC(=O)c1noc2c1CCCC2,1,-3,-11,1,-1
Cc1ccc([N+](=O)[O-])cc1S(=O)(=O)Nc1ccc(C(=O)N2CCN(C(=O)c3ccco3)CC2)cc1,1,8,24,-4,0
N#Cc1c(-c2ccco2)cc(-c2ccccc2)[nH]c1=O,8,42,9,31,2
CC(C)n1nnc(-c2ccc(OCc3ccccc3F)cc2)n1,2,-3,58*,-8,1
N=C(N)c1ccc(OCCCCCOc2ccc(C(=N)N)cc2)cc1,58*,20,-9,0,-3
COC(=O)C1=C(C(=O)OC)[C@@H]2N(C)c3ccccc3[C@@]23C[C@@H](CO)N(C(=O)NCCBr)C3=N1,0,0,-4,-2,4
O=C(CSc1nc(-c2ccccc2)cs1)NC(=O)NCc1ccco1,1,-8,-5,11,1
CC(NC1=CC(=O)c2cccnc2C1=O)C(O)c1ccccc1 (stereo unspecified),7,72*,0,0,1
CC(OC(=O)/C(C#N)=C/c1ccc(N(C)C)cc1)C(=O)NCc1ccco1 (stereo unspecified),2,61*,x,15,-2
CCN(CC)S(=O)(=O)c1ccc(OC)c(NC(=O)CSCc2c(C)noc2C)c1,0,1,-7,8,-2
CSc1nnc(NC(=O)c2cc(=O)c3cc(C)cc(C)c3o2)s1,0,1,0,0,3
CC(C)=C[C@H]1C[C@H](C)[C@H]2CC[C@H](C)c3c(O)c(O[C@H]4OC[C@H](O)[C@@H](O)[C@@H]4O)c(C)c1c32,2,-5,x,4,1
Cc1ccsc1/C=N/NC(=O)Cn1cnc2ccccc21,-3,-2,-4,-4,1
O=C(/C=C/c1ccc(F)cc1)NC(=S)NNC(=O)c1cnccn1,0,3,69*,25,3
Oc1[nH]c2ccccc2c1N=Nc1ccccc1Cl,-1,54*,7,7,-4
COc1c(N2CCN[C@H](C)C2)c(F)cc2c(=O)c(C(=O)O)cn(C3CC3)c12,x,x,-6,x,x
O=C(CSc1n[nH]c(=O)[nH]c1=O)Nc1ccc2c(c1)C(=O)c1ccccc1C2=O,69*,45,82*,4,88*
CC(C(=O)Nc1ccc(C#N)cc1)N1CCN(C(=O)C2CC2)CC1 (stereo unspecified),-1,1,-10,3,1
C/C(=N/NC(=O)c1cc2ccccc2cc1O)C1C(=O)c2ccccc2C1=O,66*,-24,21,12,-2
O=C1/C(=C/N(C(=O)c2ccco2)c2ccc(Cl)cc2)Sc2ccccc21,0,8,-5,16,3
COc1ccc(NS(=O)(=O)c2cccc(C(=O)NNC(=O)c3ccccc3O)c2)cc1,-1,2,-15,-4,-1
